Test results from ChEMBL document CHEMBL1135917, “Human somatostatin receptor specificity of backbone-cyclic analogues containing novel sulfur building units” (J Med Chem, 2002).
*1 amine or outer side, *2 acyl side, *3 side chain or, on linkers, in order; H or OH if unused. Where a SMILES comes first, the peptide text is derived from it. Bridges are numbered along the chain shown (N, C = ends). [ ]: non-standard residue; d: D form. N(2-mercaptoethyl)Gly = O=C(CN(CCS[*:3])[*:1])[*:2]

Legend:
[1] = molecular target: Somatostatin receptor type 2 (Homo sapiens, UniProt P30874); test: Binding affinity of human Somatostatin receptor type 2 (hsst2) by the displacement of [125I]- Tyr11 somatostatin-14 in CHO-K1 cells; type: cell-based
Method in brief: (§1)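 Membranes from CHO-K1 cells stably expressing each cloned human receptor, prepared in 50 mM Tris-HCl pH 7.8 with EGTA, MgCl2 and protease inhibitors. Membranes (0.2 or 0.4 mg/mL protein, receptor-dependent) incubated with 125I-Tyr11 somatostatin-14 for 45 min at room temperature. Nonspecific binding taken with […] somatostatin. Bound ligand separated by GF/C filtration and counted. Triplicate wells, at least two experiments. IC50 taken from inhibition curves, mean ± SEM.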

[2] = molecular target: Somatostatin receptor type 1 (Homo sapiens, UniProt P30872); test: Binding affinity of human Somatostatin receptor type 1 (hsst1) by the displacement of [125I]- Tyr11 somatostatin-14 in CHO-K1 cells.; type: cell-based; method in brief: as §1
[3] = molecular target: Somatostatin receptor type 5 (Homo sapiens, UniProt P35346); test: Binding affinity of human Somatostatin receptor type 5 (hsst5) by the displacement of [125I]- Tyr11 somatostatin-14 in CHO-K1 cells; type: cell-based; method in brief: as §1
[4] = molecular target: Somatostatin receptor type 3 (Homo sapiens, UniProt P32745); test: Binding affinity of human Somatostatin receptor type 3 (hsst3) by the displacement of [125I]- Tyr11 somatostatin-14 in CHO-K1 cells; type: cell-based; method in brief: as §1
[5] = molecular target: Somatostatin receptor type 4 (Homo sapiens, UniProt P31391); test: Binding affinity of human Somatostatin receptor type 4 (hsst4) by the displacement of [125I]- Tyr11 somatostatin-14 in CHO-K1 cells; type: cell-based; method in brief: as §1
[6] = Half life in renal homogenate; type: ADME, tissue-based
Method in brief: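 Peptides at 0.4 mg/mL final were incubated in rat renal homogenate at 37 °C for up to 4 h. Samples were taken at several time points. The fraction of intact peptide was measured by HPLC from the loss of major-peak area.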

Somatostatin receptor type 2, sequence (P30874 whole entry): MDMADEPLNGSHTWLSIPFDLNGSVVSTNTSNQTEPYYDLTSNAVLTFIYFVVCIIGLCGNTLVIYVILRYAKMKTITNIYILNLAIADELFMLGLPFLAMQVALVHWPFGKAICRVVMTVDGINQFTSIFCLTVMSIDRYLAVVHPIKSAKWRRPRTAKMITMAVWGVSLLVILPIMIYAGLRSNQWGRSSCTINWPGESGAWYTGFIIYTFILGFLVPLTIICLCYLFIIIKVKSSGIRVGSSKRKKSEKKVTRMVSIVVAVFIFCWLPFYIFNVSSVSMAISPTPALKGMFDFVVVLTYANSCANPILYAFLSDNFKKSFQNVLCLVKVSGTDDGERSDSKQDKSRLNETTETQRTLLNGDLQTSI
Somatostatin receptor type 5, sequence (P35346 whole entry): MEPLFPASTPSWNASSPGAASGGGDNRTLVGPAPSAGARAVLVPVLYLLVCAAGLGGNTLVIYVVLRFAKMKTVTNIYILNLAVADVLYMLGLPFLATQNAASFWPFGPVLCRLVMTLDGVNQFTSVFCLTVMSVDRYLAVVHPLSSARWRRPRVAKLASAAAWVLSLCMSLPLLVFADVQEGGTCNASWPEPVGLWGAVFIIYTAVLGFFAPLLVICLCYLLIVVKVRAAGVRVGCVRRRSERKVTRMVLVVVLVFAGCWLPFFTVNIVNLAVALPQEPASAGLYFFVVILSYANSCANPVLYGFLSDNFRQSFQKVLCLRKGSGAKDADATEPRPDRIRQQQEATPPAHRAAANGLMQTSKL
Somatostatin receptor type 4, sequence (P31391 whole entry): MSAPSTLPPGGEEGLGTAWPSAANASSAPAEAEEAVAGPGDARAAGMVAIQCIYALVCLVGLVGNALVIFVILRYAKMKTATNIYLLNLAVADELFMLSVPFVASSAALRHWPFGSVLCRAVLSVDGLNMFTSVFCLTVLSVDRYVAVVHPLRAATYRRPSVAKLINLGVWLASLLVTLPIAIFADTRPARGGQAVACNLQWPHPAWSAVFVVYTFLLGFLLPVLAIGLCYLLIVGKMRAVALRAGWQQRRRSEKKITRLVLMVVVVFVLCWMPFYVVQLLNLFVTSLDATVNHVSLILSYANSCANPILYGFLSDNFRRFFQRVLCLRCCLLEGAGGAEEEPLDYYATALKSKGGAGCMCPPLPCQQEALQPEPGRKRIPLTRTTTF
Somatostatin receptor type 3, sequence (P32745 whole entry): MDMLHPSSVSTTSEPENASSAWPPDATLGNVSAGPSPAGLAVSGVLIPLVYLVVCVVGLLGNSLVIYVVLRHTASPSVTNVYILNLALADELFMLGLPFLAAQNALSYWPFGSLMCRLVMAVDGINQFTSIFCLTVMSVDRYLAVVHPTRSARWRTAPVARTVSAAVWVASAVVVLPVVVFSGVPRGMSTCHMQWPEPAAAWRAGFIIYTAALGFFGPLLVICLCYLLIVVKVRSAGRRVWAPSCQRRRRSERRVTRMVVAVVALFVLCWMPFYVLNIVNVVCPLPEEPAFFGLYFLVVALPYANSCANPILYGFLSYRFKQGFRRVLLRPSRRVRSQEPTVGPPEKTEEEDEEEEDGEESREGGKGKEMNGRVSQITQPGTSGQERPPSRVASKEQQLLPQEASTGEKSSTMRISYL
Somatostatin receptor type 1, sequence (P30872 whole entry): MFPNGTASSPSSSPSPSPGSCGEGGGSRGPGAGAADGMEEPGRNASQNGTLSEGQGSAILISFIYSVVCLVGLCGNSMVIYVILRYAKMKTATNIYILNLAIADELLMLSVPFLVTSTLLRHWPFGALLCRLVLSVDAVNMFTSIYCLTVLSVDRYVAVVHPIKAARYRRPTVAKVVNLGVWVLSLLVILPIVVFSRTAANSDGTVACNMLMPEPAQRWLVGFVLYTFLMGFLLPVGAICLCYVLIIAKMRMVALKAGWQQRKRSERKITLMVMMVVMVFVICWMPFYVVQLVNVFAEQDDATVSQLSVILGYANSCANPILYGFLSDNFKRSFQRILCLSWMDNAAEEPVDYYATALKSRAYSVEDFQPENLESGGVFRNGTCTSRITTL

| Compound | IC50 ([1]; cho-k1) | IC50 ([2]; cho-k1) | IC50 ([3]; cho-k1) | IC50 ([4]; cho-k1) | IC50 ([5]; cho-k1) | IC50 [1] | IC50 [2] | IC50 [3] | IC50 [4] | IC50 [5] | half-life [6] |
| --- | --- | --- | --- | --- | --- | --- | --- | --- | --- | --- | --- |
| C[C@@H](O)[C@@H]1NC(=O)[C@@H](CCCCN)NC(=O)[C@@H](Cc2c[nH]c3ccccc23)NC(=O)[C@@H](Cc2c[nH]c3ccccc23)NC(=O)[C@H](Cc2ccccc2)NC(=O)C(NC(=O)[C@@H](N)Cc2ccccc2)CSSCCN(CC(N)=O)C(=O)[C@@H](Cc2ccccc2)NC1=O (stereo not given in full) | 12.8 nM | > 1000 nM | 4.5 nM | > 100 nM | 35.9 nM |  |  |  |  |  |  |
| C[C@@H](O)[C@@H]1NC(=O)[C@@H](CCCCN)NC(=O)[C@@H](Cc2c[nH]c3ccccc23)NC(=O)[C@@H](Cc2c[nH]c3ccccc23)NC(=O)[C@H](Cc2ccccc2)NC(=O)CN(C(=O)[C@@H](N)Cc2ccccc2)CCSSCCN(CC(N)=O)C(=O)[C@@H](Cc2ccccc2)NC1=O | 2.5 nM | > 1000 nM | 18.2 nM | > 100 nM | > 100 nM |  |  |  |  |  |  |
| C[C@@H](O)[C@@H]1NC(=O)[C@H](CCCCN)NC(=O)[C@@H](Cc2c[nH]c3ccccc23)NC(=O)[C@H](Cc2c[nH]c3ccccc23)NC(=O)[C@H](Cc2ccccc2)NC(=O)CCCNC(=O)CCCN(CC(N)=O)C(=O)[C@H](Cc2ccccc2)NC1=O |  |  |  |  |  | 3 nM | > 1000 nM | 1 nM | > 100 nM | 7 nM |  |
| C[C@@H](O)[C@@H]1NC(=O)[C@H](CCCCN)NC(=O)[C@@H](Cc2c[nH]c3ccccc23)NC(=O)[C@H](Cc2c[nH]c3ccccc23)NC(=O)[C@H](Cc2ccccc2)NC(=O)CCSSCCN(CC(N)=O)C(=O)[C@H](Cc2ccccc2)NC1=O |  |  |  |  |  | 1.3 nM | > 1000 nM | 2.8 nM | > 100 nM | > 100 nM |  |
| C[C@@H](O)[C@@H]1NC(=O)[C@H](CCCCN)NC(=O)[C@@H](Cc2c[nH]c3ccccc23)NC(=O)[C@H](Cc2c[nH]c3ccccc23)NC(=O)[C@H](Cc2ccccc2)NC(=O)CSSCCN(CC(N)=O)C(=O)[C@H](Cc2ccccc2)NC1=O |  |  |  |  |  | 28.7 nM | > 1000 nM |  | 15.6 nM | > 100 nM |  |
| C[C@@H](O)[C@@H]1NC(=O)[C@H](CCCCN)NC(=O)[C@@H](Cc2c[nH]c3ccccc23)NC(=O)[C@H](Cc2c[nH]c3ccccc23)NC(=O)[C@H](Cc2ccccc2)NC(=O)CNCCSSCCN(CC(N)=O)C(=O)[C@H](Cc2ccccc2)NC1=O |  |  |  |  |  | 4.1 nM | > 1000 nM | 7.8 nM | > 100 nM | 49.5 nM |  |
| C[C@@H](O)[C@@H]1NC(=O)[C@H](CCCCN)NC(=O)[C@@H](Cc2c[nH]c3ccccc23)NC(=O)[C@H](Cc2c[nH]c3ccccc23)NC(=O)[C@H](Cc2ccccc2)NC(=O)[C@@H](N)CSSCCN(CC(N)=O)C(=O)[C@H](Cc2ccccc2)NC1=O (H-CFW[dW]KTF[N(2-mercaptoethyl)Gly]-NH2; disulfide 1-8) |  |  |  |  |  | 5.2 nM | > 1000 nM | 1.2 nM | 40.7 nM | 41.1 nM | 3 h |
